Laboratory results from ChEMBL document CHEMBL1122395, “Tetracyclic chromophoric analogues of actinomycin D: synthesis, structure elucidation and interconvertibility from one form to another, antitumor activity, and structure-activity relationships” (1983).
Converted amounts (≈) assume the structure as drawn. Starred links: 1 amine or outer side, 2 acyl side, 3 side chain; linkers in the order of their positions; H or OH if unused. Positions of bridges follow the written chain, without caps; N, C: chain ends. Non-standard residues stand in square brackets, D forms with d. Residues, ends and D or L forms follow the SMILES beside them. Chains are numbered I, II in the order given. Actinocin(1to9) = Cc1c2oc3c(C)ccc(C(=O)[*:2])c3nc-2c(C(=O)[*:1])c(N)c1=O; NMeV = CN[C@H](C(=O)O)C(C)C; Sar = CNCC(=O)O

Key:
[1] = system: P388; experiment: Percent increase in life span observed in P-388 cells infected male CDF1 hybrid mice after intraperitoneal administration at 450 ug/kg optimal dose; format: functional, Mus musculus
Summary of the method: (§1)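 Male CDF1 mice, seven per group, given 10^6 P388 cells ip on day 0. Drugs were given ip in 10% Me2SO-saline on days 1, 5 and 9, with solutions kept at 0-4 °C, protected from light and checked for homogeneity by HPLC. A range of doses was run and the optimal nontoxic dose reported. Read-outs were median survival time, percent increase in life span, and cures (over-60-day survivors, average of two experiments).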

[2] = system: P388; experiment: Median survival time observed in P-388 cells infected male CDF1 hybrid mice after intraperitoneal administration at 450 ug/kg optimal dose; format: functional, Mus musculus; summary of the method: as §1
[3] = species on record: Mus musculus; experiment: Male CDF1 hybrid treated mice out of seven which survived over 60 days after the treatment.; format: functional; summary of the method: as §1
[4] = system: CCRF-CEM; experiment: Growth inhibitory activity against human lymphoblastic leukemia cells(CCRF-CEM); format: functional; settings: read-out: ID50 (the source's name)
Summary of the method: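 Log-phase human lymphoblastic leukemia CCRF-CEM cells grown in suspension culture. Compounds dissolved in Me2SO, final growth medium contained 5% Me2SO. Test solutions kept at 0-4 °C, protected from light, homogeneity checked by HPLC before testing. ID50 reported in ng/mL.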

[5] = system: P388; experiment: Median survival time observed in P-388 cells infected male CDF1 hybrid mice after intraperitoneal administration at 600 ug/kg optimal dose; format: functional, Mus musculus; summary of the method: as §1
[6] = system: P388; experiment: Percent increase in life span observed in P-388 cells infected male CDF1 hybrid mice after intraperitoneal administration at 600 ug/kg optimal dose; format: functional, Mus musculus; summary of the method: as §1
[7] = system: P388; experiment: Median survival time observed in P-388 cells infected male CDF1 hybrid mice after intraperitoneal administration at 1200 ug/kg optimal dose; format: functional, Mus musculus; summary of the method: as §1
[8] = system: P388; experiment: Percent increase in life span observed in P-388 cells infected male CDF1 hybrid mice after intraperitoneal administration at 1200 ug/kg optimal dose; format: functional, Mus musculus; summary of the method: as §1
[9] = system: Nucleic Acid; experiment: (§2) Melting temperature of DNA-drug complex minus melting temperature of purified calf-thymus DNA; format: functional; settings: Bos taurus
[10] = system: P388; experiment: Median survival time observed in P-388 cells infected male CDF1 hybrid mice after intraperitoneal administration at 900 ug/kg optimal dose; format: functional, Mus musculus; summary of the method: as §1
[11] = system: P388; experiment: Percent increase in life span observed in P-388 cells infected male CDF1 hybrid mice after intraperitoneal administration at 900 ug/kg optimal dose; format: functional, Mus musculus; summary of the method: as §1
[12] = system: P388; experiment: Percent increase in life span observed in P-388 cells infected male CDF1 hybrid mice after intraperitoneal administration at 125 ug/kg optimal dose; format: functional, Mus musculus; summary of the method: as §1
[13] = species on record: Bos taurus; experiment: as §2; format: functional
Summary of the method: (§3)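 Calf-thymus DNA, purified. ΔTm is the Tm of the DNA-drug complex minus the Tm of DNA alone. Medium was 0.01 M phosphate buffer, pH 7.0, with EDTA.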

[14] = system: P388; experiment: Median survival time observed in P-388 cells infected male CDF1 hybrid mice after intraperitoneal administration at 125 ug/kg optimal dose; format: functional, Mus musculus; summary of the method: as §1
[15] = system: P388; experiment: Median survival time observed in P-388 cells infected male CDF1 hybrid mice after intraperitoneal administration at 750 ug/kg optimal dose; format: functional, Mus musculus; summary of the method: as §1
[16] = system: P388; experiment: Percent increase in life span observed in P-388 cells infected male CDF1 hybrid mice after intraperitoneal administration at 750 ug/kg optimal dose; format: functional, Mus musculus; summary of the method: as §1
[17] = system: Nucleic Acid; experiment: as §2; format: functional; settings: Bos taurus; summary of the method: as §3; remark: listed apart in the source

Question: Which results are given for Cc1nc2c(C(=O)N[C@@H]3C(=O)N[C@H](C(C)C)C(=O)N4CCC[C@H]4C(=O)N(C)CC(=O)N(C)[C@@H](C(C)C)C(=O)O[C@@H]3C)c3nc4c(C(=O)N[C@@H]5C(=O)N[C@H](C(C)C)C(=O)N6CCC[C@H]6C(=O)N(C)CC(=O)N(C)[C@@H](C(C)C)C(=O)O[C@@H]5C)cc(=O)c(C)c-4oc3c(C)c2o1?
Answer: ILS [1]: 182%; MST [2]: 31 days; Cures [3]: 1; IC50 [4]: 0.23 µg/mL (≈ 0.178 µM)

Question: For Cc1ccc(C(=O)N[C@@H]2C(=O)N[C@H](C(C)C)C(=O)N3CCC[C@H]3C(=O)N(C)CC(=O)N(C)[C@@H](C(C)C)C(=O)O[C@@H]2C)c2c1Oc1c(c(C(=O)N[C@@H]3C(=O)N[C@H](C(C)C)C(=O)N4CCC[C@H]4C(=O)N(C)CC(=O)N(C)[C@@H](C(C)C)C(=O)O[C@@H]3C)c3nc(-c4cccc(Cl)c4)c(=O)oc3c1C)N2, which MST [5] is on record?
Answer: 29 days

Question: And the Cures [3]?
Answer: 0

Question: And the IC50 [4]?
Answer: 1.6 µg/mL (≈ 1.14 µM)

Question: What about the ILS [6] of the same compound?
Answer: 164%

Question: Which results are given for Cc1nc2c(C(=O)N[C@@H]3C(=O)N[C@H](C(C)C)C(=O)N4CCC[C@H]4C(=O)N(C)CC(=O)N(C)[C@@H](C(C)C)C(=O)O[C@@H]3C)c3c(c(C)c2o1)Oc1c(C)ccc(C(=O)N[C@@H]2C(=O)N[C@H](C(C)C)C(=O)N4CCC[C@H]4C(=O)N(C)CC(=O)N(C)[C@@H](C(C)C)C(=O)O[C@@H]2C)c1N3?
Answer: MST [7]: 21 days; ILS [8]: 91%; Cures [3]: 0; IC50 [4]: 2.9 µg/mL (≈ 2.26 µM)

Question: How did the ΔTm [9] turn out when Cc1c2oc3c(C)c(O)c(N)c(C(=O)N[C@H]4C(=O)N[C@@H](C(C)C)C(=O)N5CCC[C@H]5C(=O)N(C)CC(=O)N(C)[C@H](C(C)C)C(=O)O[C@H]4C)c3nc-2c(C(=O)N[C@@H]2C(=O)N[C@H](C(C)C)C(=O)N3CCC[C@@H]3C(=O)N(C)CC(=O)N(C)[C@@H](C(C)C)C(=O)O[C@@H]2C)cc1=O was run?
Answer: 6.7 °C

Question: How did the MST [10] turn out when Cc1c2oc3c(C)c4oc(-c5c(F)c(F)c(F)c(F)c5F)nc4c(C(=O)N[C@@H]4C(=O)N[C@H](C(C)C)C(=O)N5CCC[C@H]5C(=O)N(C)CC(=O)N(C)[C@@H](C(C)C)C(=O)O[C@@H]4C)c3nc-2c(C(=O)N[C@@H]2C(=O)N[C@H](C(C)C)C(=O)N3CCC[C@H]3C(=O)N(C)CC(=O)N(C)[C@@H](C(C)C)C(=O)O[C@@H]2C)cc1=O was run?
Answer: 3 days

Question: What about the ILS [11] of the same compound?
Answer: 172%

Question: What about the Cures [3] of the same compound?
Answer: 1

Question: And the IC50 [4]?
Answer: 0.63 µg/mL (≈ 0.435 µM)

Question: With Cc1c2oc3c(C)ccc(C(=O)N[C@@H]4C(=O)N[C@H](C(C)C)C(=O)N5CCC[C@H]5C(=O)N(C)CC(=O)N(C)[C@@H](C(C)C)C(=O)O[C@@H]4C)c3nc-2c(C(=O)N[C@@H]2C(=O)N[C@H](C(C)C)C(=O)N3CCC[C@H]3C(=O)N(C)CC(=O)N(C)[C@@H](C(C)C)C(=O)O[C@@H]2C)c(N)c1=O [DACTINOMYCIN] (I: T[dV]P[Sar][NMeV] / II: T[dV]P[Sar][NMeV]; ester I:1-I:C, II:1-II:C; linker I:N-II:N via Actinocin(1to9)) as the compound, how does the ILS [12] read?
Answer: 136%

Question: What about the ΔTm [13] of the same compound?
Answer: 7.1 °C

Question: And the Cures [3]?
Answer: 1

Question: What about the MST [14] of the same compound?
Answer: 26 days

Question: What about the IC50 [4] of the same compound?
Answer: 0.04 µg/mL (≈ 0.0319 µM)

Question: Cc1c2oc3c(C)c4oc(-c5ccccc5)nc4c(C(=O)N[C@@H]4C(=O)N[C@H](C(C)C)C(=O)N5CCC[C@H]5C(=O)N(C)CC(=O)N(C)[C@@H](C(C)C)C(=O)O[C@@H]4C)c3nc-2c(C(=O)N[C@@H]2C(=O)N[C@H](C(C)C)C(=O)N3CCC[C@H]3C(=O)N(C)CC(=O)N(C)[C@@H](C(C)C)C(=O)O[C@@H]2C)cc1=O was tested. Which MST [15] did it give?
Answer: 44 days

Question: What about the Cures [3] of the same compound?
Answer: 2

Question: What about the IC50 [4] of the same compound?
Answer: 0.31 µg/mL (≈ 0.228 µM)

Question: What about the ILS [16] of the same compound?
Answer: 300%

Question: Cc1ccc(C(=O)N[C@@H]2C(=O)N[C@H](C(C)C)C(=O)N3CCC[C@H]3C(=O)N(C)CC(=O)N(C)[C@@H](C(C)C)C(=O)O[C@@H]2C)c2c1Oc1c(c(C(=O)N[C@@H]3C(=O)N[C@H](C(C)C)C(=O)N4CCC[C@H]4C(=O)N(C)CC(=O)N(C)[C@@H](C(C)C)C(=O)O[C@@H]3C)c3nc(-c4ccc(Cl)cc4Cl)c(=O)oc3c1C)N2 was tested. Which MST [7] did it give?
Answer: 28 days

Question: What about the ILS [8] of the same compound?
Answer: 155%

Question: What about the Cures [3] of the same compound?
Answer: 0

Question: What about the IC50 [4] of the same compound?
Answer: 3.2 µg/mL (≈ 2.22 µM)

Question: Cc1nc2c(C(=O)N[C@H]3C(=O)N[C@H](C(C)C)C(=O)N4CCC[C@H]4C(=O)N(C)CC(=O)N(C)[C@@H](C(C)C)C(=O)O[C@H]3C)c3c(c(C)c2o1)Oc1c(C)ccc(C(=O)N[C@@H]2C(=O)N[C@H](C(C)C)C(=O)N4CCC[C@H]4C(=O)N(C)CC(=O)N(C)[C@@H](C(C)C)C(=O)O[C@@H]2C)c1N3 was tested. Which ΔTm [17] did it give?
Answer: 0 °C
